Reference: ChEMBL document CHEMBL3992510, “Urea Derivatives of 2-Aryl-benzothiazol-5-amines: A New Class of Potential Drugs for Human African Trypanosomiasis” (J Med Chem, 2017)

What was measured:
[1] = Stability in human liver microsomes assessed as compound remaining at 1.5 uM in presence of NADPH measured after 60 mins by liquid chromatography/tandem mass spectrometric analysis; assay type: ADME, microsome; conditions: read-out: Stability
Outline: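 Pooled liver microsomes (0.5 mg/mL) are preincubated 5 min at 37 °C in 0.16 M KH2PO4 with 1 mM NADPH, then test compound is added at 1.5 μM. Aliquots are quenched with 4 volumes of acetonitrile at 0, 5, 10, 15, 30 and 60 min and analyzed by LC-MS/MS. Percent remaining at 5 or 60 min is given when t1/2 is outside the 5–60 min range. Controls: testosterone, dextromethorphan.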

[2] = Drug level in mouse brain at 50 mg/kg, po administered as single dose via gavage measured at 1 hr post dose by liquid chromatography/tandem mass spectrometric analysis; assay type: ADME, organism-based; conditions: read-out: Drug uptake
Outline: (§1)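 Single 50 mg/kg oral dose in DMSO (5%), Tween 80 (7%), EtOH (3%) in 0.9% saline; groups of three mice killed at 1, 4, 8 and 24 h. Plasma separated by brief centrifugation; brain homogenised in acetonitrile; both assayed by LC-MS/MS, brain values corrected for 3% v/w blood content. Mean ± SEM of 3 mice; plasma LLQ 0.010 μM.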

[3] = Drug level in mouse brain at 50 mg/kg, po administered as single dose via gavage measured at 24 hrs post dose by liquid chromatography/tandem mass spectrometric analysis; assay type: ADME, organism-based; conditions: read-out: Drug uptake; outline: as §1
[4] = Drug level in mouse plasma at 50 mg/kg, po administered as single dose via gavage measured at 8 hrs post dose by liquid chromatography/tandem mass spectrometric analysis; assay type: ADME, organism-based; outline: as §1
[5] = AUC (0 to infinity) in mouse at 50 mg/kg, po administered as single dose via gavage as 0.5% methylcellulose cP400/0.5% Tween 80 formulation by liquid chromatography/tandem mass spectrometric analysis; assay type: ADME, organism-based; set-up: dose 50 mg/kg, route oral, time infinity; conditions: in vivo
Outline: (§2)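 Single oral gavage dose of 50 mg/kg to groups of three mice, vehicle as in the line. Tail blood of 40 μL is taken into heparinized capillaries at time points out to as much as 32 h. It is spotted on dried-blood cards and quantified by LC-MS/MS. Values are means ± SEM of three mice.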

[6] = Drug level in Swiss-Webster mouse plasma infected with Trypanosoma brucei rhodesiense STIB900 at 50 mg/kg, po bid administered via gavage for 4 days starting from 2 days post infection measured at 1 hr post last dose; assay type: ADME, organism-based
Outline: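 Female Swiss-Webster mice (ND4 outbred, 6−8 weeks), groups of five, infected day 0 with 1 × 10^4 T. b. rhodesiense STIB900; 50 mg/kg oral gavage every 12 h days 2−5 (eight doses) in 200 μL DMSO 5%, Tween 80 7%, EtOH 3% in 0.9% saline. Tail blood from 3 mice before dose 7, then 1 and 6 h post-dose, spotted on cards, LC-MS/MS.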

[7] = Drug level in mouse brain at 5 mg/kg, ip administered as single dose measured at 1 hr post dose by liquid chromatography/tandem mass spectrometric analysis; assay type: ADME, organism-based; conditions: read-out: Drug uptake
Outline: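 Single ip dose of 5 mg/kg in 5% DMSO/7% Tween 80/3% EtOH in 0.9% saline, three mice per compound (six for one compound). At 1 h, plasma is separated by centrifugation and brain homogenized in acetonitrile. Both are quantified by LC-MS/MS, with brain corrected for 3% v/w blood. Brain/plasma ratio is reported as mean ± SEM.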

Plasma = test: Drug level in Swiss-Webster mouse plasma infected with Trypanosoma brucei brucei TREU667 at 50 mg/kg, po bid administered via gavage for 10 days starting from 21 days post infection measured on day 7 prior to dose 15; assay type: ADME, organism-based; conditions: in vivo
Outline: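 Groups of five mice given 1 × 10^4 T. b. brucei TREU667 on day 0; from day 21, 50 mg/kg oral gavage every 12 h for 10 d (20 doses) in 200 μL Phosal 53 MCT (60%), PEG400 (30%), EtOH (10%). Tail blood drawn from 3 mice before dose 15 and 1 and 6 h after it, spotted on cards, LC-MS/MS.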

[8] = Selectivity index, ratio of EC50 for human HepG2 cells to EC50 for Trypanosoma brucei brucei BF427; assay type: toxicity; conditions: read-out: Ratio EC50
[9] = AUC (0 to infinity) in mouse at 50 mg/kg, po administered as single dose via gavage as 60% phosal 53 MCT/30% PEG400/10% EtOH formulation by liquid chromatography/tandem mass spectrometric analysis; assay type: ADME, organism-based; set-up: dose 50 mg/kg, time infinity, route oral; conditions: in vivo; outline: as §2
[10] = AUC (0 to infinity) in mouse at 50 mg/kg, po administered as single dose via gavage as 7% Tween 80/3% EtOH/5% DMSO formulation by liquid chromatography/tandem mass spectrometric analysis; assay type: ADME, organism-based; set-up: dose 50 mg/kg, route oral, time infinity; conditions: in vivo; outline: as §2

Compound: O=C(Nc1ccc2sc(-c3ccc(F)c(F)c3)nc2c1)N1CC[C@H](F)C1
- remaining at 1 h, 1.5 µM [1]: 53%
- concentration at 1 h [2]: 38.2 µM
- concentration at 24 h [3]: 0.28 µM
- concentration at 8 h [4]: 8.97 µM
- AUC(0-inf) [5]: 106 µM·h
- concentration at 1 h [6]: 18.6 µM
- concentration at 1 h [7]: 9.07 µM
- concentration (Plasma): 15.8 µM
- selectivity ratio [8]: > 1440
- AUC(0-inf) [9]: 245 µM·h
- AUC(0-inf) [10]: 220 to 221 µM·h
